In ChEMBL document CHEMBL1125490, “3'-Spiro nucleosides, a new class of specific human immunodeficiency virus type 1 inhibitors: synthesis and antiviral activity of [2'-5'-bis-O-(tert-butyldimethylsilyl)-beta-D-xylo- and -ribofuranose]-3'-spiro-5"-[4"-amino-1",2"-oxathiole 2",2"-dioxide] (TSAO) pyrimidine nucleosides” (J Med Chem, 1992):
In brackets after ≈: the same amount, converted by molar mass.

Key:
[1] = tested on: Human immunodeficiency virus 1; test: Concentration required to inhibit HIV-1 induced cytopathicity in human MT-4 lymphocyte cells.; type: functional, organism-based
Summary of the method: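 MT-4 cells at 5 × 10⁵/mL were infected with HIV-1 at 100 CCID₅₀ per mL of cell suspension, then mixed 1:1 with serial dilutions of compound. After 5 days, viable cells were counted by trypan blue staining. EC₅₀ was the concentration giving 50% protection against virus-induced loss of viable cells. Values are means of at least three to five independent experiments.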

MT4 [2] = test: Concentration required to reduce human MT-4 cell viability by 50%.; type: functional
Summary of the method: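 Mock-infected MT-4 cells were cultured 5 days with serial dilutions of compound, and viable cells were counted by trypan blue staining. CC₅₀ was the concentration reducing viable cell number by 50%. Values are means of at least three to five independent experiments.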

MT4 [3] = test: Ratio of effective concentration to that of cytotoxic concentration against HIV-1 induced cytopathogenicity in MT-4 cells; type: functional
[4] = Human immunodeficiency virus 1, Lymphocyte, read-out: EC50
[5] = Homo sapiens, MT4, read-out: CC50

Structure (SMILES) | EC50 [1, 4] | CC50 (MT4 [2]; [5]) | Selectivity index (MT4 [3]) | EC50 ([1]; lymphocyte) | CC50 (MT4 [2])
Cc1cn([C@@H]2O[C@H](CO[Si](C)(C)C(C)(C)C)[C@@]3(OS(=O)(=O)C=C3N)[C@H]2O[Si](C)(C)C(C)(C)C)c(=O)[nH]c1=O | 0.034 µg/mL (≈ 0.0576 µM) | 7.7 µg/mL (≈ 13.1 µM) |  |  | 
Cc1cn([C@@H]2O[C@H](CO[Si](C)(C)C(C)(C)C)[C@]3(OS(=O)(=O)C=C3N)[C@H]2O[Si](C)(C)C(C)(C)C)c(=O)[nH]c1=O | > 4 µg/mL | 18 µg/mL (≈ 30.5 µM) | <4.5 |  | 
Cc1cn([C@@H]2O[C@H](CO[Si](C)(C)C(C)(C)C)[C@@](C#N)(OS(C)(=O)=O)[C@H]2O[Si](C)(C)C(C)(C)C)c(=O)[nH]c1=O | > 1.6 µg/mL | 4.3 µg/mL (≈ 7.29 µM) | <2.7 |  | 
NC1=CS(=O)(=O)O[C@]12[C@@H](CO)O[C@@H](n1ccc(=O)[nH]c1=O)[C@@H]2O | > 80 µg/mL | 320 µg/mL (≈ 921 µM) | <4 |  | 
Cc1cn([C@H]2C[C@]3(OS(=O)(=O)C=C3N)[C@@H](CO[Si](C)(C)C(C)(C)C)O2)c(=O)[nH]c1=O | > 0.8 µg/mL | 1.5 µg/mL (≈ 3.26 µM) | <1.9 |  | 
Cc1cn([C@@H]2O[C@H](CO[Si](C)(C)C(C)(C)C)[C@@]3(OS(=O)(=O)C=C3N)[C@H]2O)c(=O)[nH]c1=O | > 20 µg/mL | 45 µg/mL (≈ 94.6 µM) | <2.2 |  | 
CC(C)(C)[Si](C)(C)O[C@H]1[C@H](n2ccc(=O)[nH]c2=O)O[C@H](CO)[C@]12OS(=O)(=O)C=C2N | > 100 µg/mL | 221 µg/mL (≈ 479 µM) | <2 |  | 
Cc1cn([C@@H]2O[C@H](CO)[C@@]3(OS(=O)(=O)C=C3N)[C@H]2O[Si](C)(C)C(C)(C)C)c(=O)[nH]c1=O | > 40 µg/mL | 106 µg/mL (≈ 223 µM) | <2.6 |  | 
CC(=O)Nc1ccn([C@@H]2O[C@H](CO[Si](C)(C)C(C)(C)C)[C@]3(OS(=O)(=O)C=C3N)[C@H]2O[Si](C)(C)C(C)(C)C)c(=O)n1 | > 4 µg/mL | 7.1 µg/mL (≈ 11.5 µM) | <1.8 |  | 
Cc1cn([C@@H]2O[C@H](CO)[C@@]3(OS(=O)(=O)C=C3N)[C@H]2O)c(=O)[nH]c1=O | > 100 µg/mL | > 100 µg/mL |  |  | 
CC(=O)Nc1ccn([C@@H]2O[C@H](CO[Si](C)(C)C(C)(C)C)[C@@]3(OS(=O)(=O)C=C3N)[C@H]2O[Si](C)(C)C(C)(C)C)c(=O)n1 | 0.097 µg/mL (≈ 0.157 µM) | 7.5 µg/mL (≈ 12.2 µM) | 77 |  | 
Cc1cn([C@@H]2O[C@H](CO)[C@]3(OS(=O)(=O)C=C3N)[C@H]2O)c(=O)[nH]c1=O | > 500 µg/mL | > 500 µg/mL | <1 |  | 
CC(C)=CCN1Cc2cccc3[nH]c(=S)n(c23)C[C@@H]1C | 0.021 µg/mL (≈ 0.0731 µM) | > 20 µg/mL | >952 |  | 
CC(C)(C)[Si](C)(C)OC[C@H]1O[C@@H](n2ccc(=O)[nH]c2=O)[C@H](O[Si](C)(C)C(C)(C)C)C12OS(=O)(=O)C=C2N (stereo in doubt; 11b) |  |  | <2 | > 1.6 µg/mL | 3.1 µg/mL (≈ 5.38 µM)
CC(C)(C)[Si](C)(C)OC[C@H]1O[C@@H](n2ccc(=O)[nH]c2=O)[C@H](O[Si](C)(C)C(C)(C)C)C12OS(=O)(=O)C=C2N (stereo in doubt; 12b) |  |  | 73 | 0.114 µg/mL (≈ 0.198 µM) | 8.3 µg/mL (≈ 14.4 µM)
Cc1c(Sc2ccccc2)n(COCCO)c(=O)[nH]c1=O [HEPT] | 5.5 µg/mL (≈ 17.8 µM) | > 200 µg/mL | >36 |  | 
Cc1ccnc2c1NC(=O)c1cccnc1N2C1CC1 [NEVIRAPINE] | 0.038 µg/mL (≈ 0.143 µM) | > 20 µg/mL | >526 |  | 
